Results on eight compounds are retold here after ChEMBL document CHEMBL4385662, “Anti-tubercular activity of novel 4-anilinoquinolines and 4-anilinoquinazolines” (Bioorg Med Chem Lett, 2019).

Experiment [1] can be described thus: cells. As to conditions: Homo sapiens, WS1, 48 h. It is filed as ADME, cell-based.
Experiment [2] relates to Mycobacterium tuberculosis. The experiment is described as follows: Anti-tubercular activity against Mycobacterium tuberculosis H37Rv expressing LuxABCDE assessed as relative luminescence by measuring ratio of RLU (test compound)/RLU(no compound) at 1.25 uM by luminescence based assay. It is filed as functional.
In experiment [3] the test system is Mycobacterium tuberculosis. Description: Anti-tubercular activity against Mycobacterium tuberculosis H37Rv expressing LuxABCDE assessed as relative luminescence by measuring ratio of RLU (test compound)/RLU(no compound) at 2.5 uM by luminescence based assay. The format is functional.
Experiment [4] relates to Mycobacterium tuberculosis. The experiment is described as follows: Anti-tubercular activity against Mycobacterium tuberculosis H37Rv expressing LuxABCDE assessed as relative luminescence by measuring ratio of RLU (test compound)/RLU(no compound) at 5 uM by luminescence based assay. The format is functional.
For experiment [5], the system named is Mycobacterium tuberculosis. Description: Anti-tubercular activity against Mycobacterium tuberculosis H37Rv expressing LuxABCDE assessed as relative luminescence by measuring ratio of RLU (test compound)/RLU(no compound) at 10 uM by luminescence based assay. It is filed as functional.
Experiment [6] relates to Mycobacterium tuberculosis. Description: Anti-tubercular activity against Mycobacterium tuberculosis H37Rv expressing LuxABCDE assessed as relative luminescence by measuring ratio of RLU (test compound)/RLU(no compound) at 20 uM by luminescence based assay. The format is functional.
For experiment [7], the system named is Mycobacterium tuberculosis. The experiment is described as follows: Anti-tubercular activity against Mycobacterium tuberculosis H37Rv expressing LuxABCDE assessed as reduction in microbial growth by luminescence based assay. The format is functional. Put shortly: (§1)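 Growth inhibition was assessed by two assays. […] Values are the mean of 3 biological replicates with standard deviation.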

The test system of experiment [8] is Mycobacterium tuberculosis. Description: Anti-tubercular activity against Mycobacterium tuberculosis H37Rv expressing LuxABCDE assessed as reduction in microbial growth at 5 uM by luminescence based assay relative to control. As to conditions: read-out: GI. The format is functional. The gist of the method:
as §1

In experiment [9] the test system is Mycobacterium tuberculosis. The experiment is described as follows: Anti-tubercular activity against Mycobacterium tuberculosis H37Rv expressing LuxABCDE assessed as reduction in microbial growth at 20 uM by luminescence based assay relative to control. Conditions: read-out: GI. The format is functional. Put shortly:
as §1

In experiment [10] the test system is Mycobacterium tuberculosis. Description: Anti-tubercular activity against Mycobacterium tuberculosis H37Rv expressing LuxABCDE assessed as relative luminescence by measuring ratio of RLU (test compound)/RLU(no compound) at 0.625 uM by luminescence based assay. The format is functional, organism-based.

Calls of active or inactive are those of the source. No cut-off for these calls is given here. Some results are limits rather than exact numbers.
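Throughout, for IC50: cell viability loss read out with alamar blue dye, IC50 being the concentration cutting viability by half.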

Take `COc1cc2nccc(Nc3ccc(OCc4ccc(C)cc4)cc3)c2cc1OC`: in [1], the midpoint of inhibition, the IC50, lay at 5.4 µM. Moreover, the Ratio in experiment [2] stood at 0.43; in experiment [3], 0.17; in [4] it was 0.1; in experiment [5], 0.08; in experiment [6] it was 0.09. For the same compound, the MIC90 (commonly an inhibitory concentration at the 90% level, which refers to growth in some studies and to a panel of isolates in others) in experiment [7] fell in the range of 0.63 to 1.25 µM. In experiment [8], the inhibition of growth at 5 µM was determined as 98%. For the same compound, the inhibition of growth at 20 µM in [9] is 98%.
As to `CS(=O)(=O)CCNCc1ccc(-c2ccc3ncnc(Nc4ccc(OCc5cccc(F)c5)c(Cl)c4)c3c2)o1` [LAPATINIB], in [1], the concentration for half-maximal inhibition (IC50) (commonly the concentration needed to halve the response being measured) was found to be 13 µM. Also, the Ratio in experiment [2] came to 0.99; in [3], 0.9; in [4], 0.74; in [5] it was 0.17; in experiment [6] it was 0.08. Besides, the outcome in experiment [10] was inactive.
For `Oc1ccc2ncnc(Nc3ccc(OCc4ccc(F)cc4)cc3)c2c1`, the half-inhibitory concentration (IC50) in experiment [1] is over 100 µM. Further, the Ratio in [2] amounted to 0.86; in [3], 0.76; in experiment [4], 0.64; in [5] it was 0.44; in [6] it was 0.32. Besides, the outcome in experiment [10] was inactive.
`COc1ccc2c(Nc3ccc(OCc4ccccc4)cc3)ncnc2c1` displayed an IC50 in [1] of over 100 µM. Moreover, the Ratio came to 1.05 in [2]; 1.12 in experiment [3]; 0.99 in [4]; 0.87 in experiment [5]; 0.64 in [6]. Besides, in experiment [10], the result was inactive.
As to `Oc1ccc2ncnc(Nc3ccc(OCc4ccccc4F)cc3)c2c1`, the IC50 in experiment [1] stood at 28 µM. For the same compound, the Ratio in experiment [2] amounted to 0.89; in experiment [3] it was 0.82; in experiment [4], 0.63; in experiment [5] it was 0.46; in [6] it was 0.28. In experiment [10], the outcome was inactive.
In the case of `Oc1ccc2ncnc(Nc3ccc(OCc4cccc(F)c4)cc3)c2c1`, half-maximal inhibition in experiment [1] (IC50) was put at 12 µM. Moreover, the Ratio in experiment [2] was 0.76; in experiment [3] it was 0.64; in experiment [4], 0.49; in [5], 0.39; in experiment [6], 0.25. Further, the outcome in experiment [10] was inactive.
As to `Oc1ccc2ncnc(Nc3ccc(OCc4ccccc4)cc3)c2c1`, the IC50 in [1] is 26 µM. Moreover, the Ratio was determined as 0.95 in [2]; 0.94 in experiment [3]; 0.96 in [4]; 0.9 in experiment [5]; 0.8 in experiment [6]. The result in experiment [10] was inactive.
Compound `Oc1ccc2c(Nc3ccc(OCc4ccccc4)cc3)ncnc2c1` displayed an IC50 in experiment [1] of over 100 µM. For the same compound, the Ratio came out at 0.9 in [2]; 0.9 in experiment [3]; 0.89 in experiment [4]; 0.88 in [5]; 0.89 in experiment [6]. For the same compound, the outcome in experiment [10] was inactive.
